Test results as given in ChEMBL document CHEMBL1255453, “Affinity of ceftaroline and other beta-lactams for penicillin-binding proteins from Staphylococcus aureus and Streptococcus pneumoniae” (Antimicrob Agents Chemother, 2010).
Values after ≈ are worked out from the molar mass of the structure shown.

Tests used:
[1] = Binding affinity to methicillin-, vancomycin-resistant, beta-lactamase-positive Staphylococcus aureus 510 PBP3 by competitive binding assay
[2] = Binding affinity to methicillin-resistant, heteroresistant vancomycin-intermediate, beta-lactamase-negative Staphylococcus aureus 873 PBP1 by competitive binding assay
[3] = Binding affinity to against methicillin-, daptomycin-resistant, vancomycin-intermediate, beta-lactamase-positive Staphylococcus aureus 25 PBP1 by competitive binding assay
How it was run: (§1)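 MRSA strain harvested in stationary phase (OD600 >2.00). Membranes prepared by enzymatic lysis, freeze-thaw, sonication and ultracentrifugation, then preincubated with clavulanic acid 1 mg/ml. β-Lactam competition 10 min at 37°C, then Bocillin FL 40 μg/ml, 15 min at 37°C. SDS-PAGE, 520 nm imaging; IC50 = 50% inhibition of Bocillin FL labeling; 3 membrane isolations.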

[4] = test system: Staphylococcus aureus; experiment: Antibacterial activity against methicillin-resistant, vancomycin-intermediate, beta-lactamase-positive Staphylococcus aureus 1287 by macrodilution method; assay type: functional
How it was run: (§2)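 CLSI broth macrodilution MICs. The S. aureus set is 5 MRSA strains (hVISA, VISA, VRSA) plus 1 MSSA. The S. pneumoniae set is 7 clonally unrelated clinical isolates, categorised by penicillin G against 2006 CLSI M100-S17 criteria (resistant ≥2 μg/ml, susceptible ≤0.06 μg/ml).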

[5] = Binding affinity to methicillin-, linezolid-resistant, vancomycin-intermediate, beta-lactamase-positive Staphylococcus aureus 2149A PBP3 by competitive binding assay
[6] = Binding affinity to methicillin-, vancomycin-susceptible Staphylococcus aureus ATCC 29213 PBP2 by competitive binding assay
How it was run: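 MSSA grown in brain heart infusion broth and harvested at OD600 0.3–0.4. Lysed with lysozyme, lysostaphin, DNase I, freeze-thaw and sonication; membranes collected at 100,000 × g. Membranes (100 μg protein) incubated with β-lactam 10 min at 37°C, then Bocillin FL 40 μg/ml, 15 min at 37°C. SDS-PAGE, fluorescence at 520 nm. IC50 is 50% inhibition of Bocillin FL binding; 3 membrane isolations.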

[7] = test system: Staphylococcus aureus; experiment: Antibacterial activity against methicillin-, vancomycin-susceptible Staphylococcus aureus ATCC 29213 by macrodilution method; assay type: functional; how it was run: as §2
[8] = Binding affinity to methicillin-, linezolid-resistant, vancomycin-intermediate, beta-lactamase-positive Staphylococcus aureus 2149A PBP1 by competitive binding assay
[9] = Binding affinity to against methicillin-, daptomycin-resistant, vancomycin-intermediate, beta-lactamase-positive Staphylococcus aureus 25 PBP3 by competitive binding assay; how it was run: as §1
[10] = Binding affinity to methicillin-resistant, vancomycin-intermediate, beta-lactamase-positive Staphylococcus aureus 1287 PBP4 by competitive binding assay
[11] = Binding affinity to methicillin-resistant, heteroresistant vancomycin-intermediate, beta-lactamase-negative Staphylococcus aureus 873 PBP4 by competitive binding assay
[12] = test system: Staphylococcus aureus; experiment: Antibacterial activity against methicillin-resistant, heteroresistant vancomycin-intermediate, beta-lactamase-negative Staphylococcus aureus 873 by macrodilution method; assay type: functional; how it was run: as §2
[13] = target: T1, MecA (Staphylococcus aureus, UniProt Q7DHH4); experiment: Binding affinity to methicillin-, vancomycin-resistant, beta-lactamase-positive Staphylococcus aureus 510 PBP2a by competitive binding assay
T1 sequence (Q7DHH4 whole entry): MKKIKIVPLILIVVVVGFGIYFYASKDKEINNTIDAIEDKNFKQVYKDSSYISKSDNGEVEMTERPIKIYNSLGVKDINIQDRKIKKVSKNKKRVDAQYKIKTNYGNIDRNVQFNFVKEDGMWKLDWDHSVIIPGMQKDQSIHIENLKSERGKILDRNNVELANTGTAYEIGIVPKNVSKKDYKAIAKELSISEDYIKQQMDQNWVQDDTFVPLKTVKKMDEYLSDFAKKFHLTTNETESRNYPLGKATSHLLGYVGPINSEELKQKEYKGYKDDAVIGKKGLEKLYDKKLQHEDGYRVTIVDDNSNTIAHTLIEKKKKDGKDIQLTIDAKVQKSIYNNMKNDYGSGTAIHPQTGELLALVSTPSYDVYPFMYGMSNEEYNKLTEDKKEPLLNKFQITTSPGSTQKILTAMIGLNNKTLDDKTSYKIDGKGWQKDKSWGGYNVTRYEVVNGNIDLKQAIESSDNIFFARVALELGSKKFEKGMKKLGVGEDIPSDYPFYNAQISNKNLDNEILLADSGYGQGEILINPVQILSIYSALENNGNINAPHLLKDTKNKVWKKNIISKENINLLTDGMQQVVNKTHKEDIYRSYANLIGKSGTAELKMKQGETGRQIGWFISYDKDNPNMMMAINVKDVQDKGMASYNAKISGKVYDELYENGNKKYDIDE
How it was run: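 MRSA grown in brain heart infusion and harvested in exponential phase (OD600 0.3–0.4). Membranes prepared by lysozyme/lysostaphin/DNase, freeze-thaw and sonication, then ultracentrifugation. Membranes preincubated with clavulanic acid 1 mg/ml to saturate PBPs other than PBP2a. Then β-lactam 10 min at 37°C and Bocillin FL 40 μg/ml, 15 min at 37°C. SDS-PAGE fluorescence; IC50 = 50% inhibition of Bocillin FL binding; 3 isolations.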

[14] = Binding affinity to methicillin-, linezolid-resistant, vancomycin-intermediate, beta-lactamase-positive Staphylococcus aureus 2149A PBP4 by competitive binding assay
[15] = Binding affinity to methicillin-resistant, vancomycin-intermediate, beta-lactamase-positive Staphylococcus aureus 1287 PBP3 by competitive binding assay
[16] = test system: Streptococcus pneumoniae; experiment: Antibacterial activity against penicillin-susceptible Streptococcus pneumoniae 1076 by macrodilution method; assay type: functional; how it was run: as §2
[17] = target: Penicillin-binding protein 2x (Streptococcus pneumoniae serotype 4 (strain ATCC BAA-334 / TIGR4), UniProt P14677); experiment: Binding affinity to penicillin-resistant Streptococcus pneumoniae 2527 PBP2X by competitive binding assay
Penicillin-binding protein 2x, sequence (P14677 whole entry, looked up): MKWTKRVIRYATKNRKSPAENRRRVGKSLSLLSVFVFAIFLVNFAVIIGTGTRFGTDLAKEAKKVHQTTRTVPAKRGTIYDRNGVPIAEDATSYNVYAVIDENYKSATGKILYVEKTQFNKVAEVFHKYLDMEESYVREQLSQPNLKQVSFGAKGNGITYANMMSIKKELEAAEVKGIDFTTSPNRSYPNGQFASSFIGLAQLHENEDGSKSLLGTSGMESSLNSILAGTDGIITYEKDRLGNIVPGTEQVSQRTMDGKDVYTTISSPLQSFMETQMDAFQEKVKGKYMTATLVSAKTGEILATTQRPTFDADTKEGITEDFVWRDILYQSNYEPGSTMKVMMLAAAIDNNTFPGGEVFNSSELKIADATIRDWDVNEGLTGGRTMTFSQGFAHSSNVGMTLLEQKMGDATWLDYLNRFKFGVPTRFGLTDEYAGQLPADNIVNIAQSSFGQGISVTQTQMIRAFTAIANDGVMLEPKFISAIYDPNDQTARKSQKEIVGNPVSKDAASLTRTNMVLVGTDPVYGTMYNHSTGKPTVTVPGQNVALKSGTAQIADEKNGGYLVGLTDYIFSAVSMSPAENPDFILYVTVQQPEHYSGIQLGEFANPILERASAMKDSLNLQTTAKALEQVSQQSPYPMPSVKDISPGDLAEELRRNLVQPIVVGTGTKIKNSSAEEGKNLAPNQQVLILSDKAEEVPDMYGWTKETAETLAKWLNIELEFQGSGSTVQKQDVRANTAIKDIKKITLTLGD
How it was run: (§3)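 Whole pneumococcal cells were grown to OD600 0.3 in Todd-Hewitt broth plus 0.5% yeast extract, then resuspended in 50 mM NaPO4, pH 7.0. Cells at 10^8 to 5 × 10^8 CFU/ml were exposed to β-lactam for 10 min at 37°C, alongside a reference without drug. They were then labeled with 10 μg/ml Bocillin FL for 15 min at 37°C. Proteins were resolved by SDS-PAGE and fluorescence read at 520 nm. IC50 was taken as 50% inhibition of Bocillin FL binding, from 2 experiments.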

[18] = test system: Streptococcus pneumoniae; experiment: Antibacterial activity against penicillin-resistant Streptococcus pneumoniae 1564 by macrodilution method; assay type: functional; how it was run: as §2
[19] = Binding affinity to penicillin-resistant Streptococcus pneumoniae 2527 PBP3 by competitive binding assay; how it was run: as §3

Structure (SMILES)	IC50 [1]	IC50 [2]	IC50 [3]	MIC [4]	IC50 [5]	IC50 [6]	MIC [7]	IC50 [8]	IC50 [9]	IC50 [10]	IC50 [11]	MIC [12]	IC50 [13]	IC50 [14]	IC50 [15]	MIC [16]	IC50 [17]	MIC [18]	IC50 [19]
CO/N=C(\C(=O)N[C@@H]1C(=O)N2C(C(=O)O)=C(COC(C)=O)CS[C@H]12)c1csc(N)n1 [CEFOTAXIME]	0.25 µg/mL (≈ 0.549 µM)	2 µg/mL (≈ 4.39 µM)	16 µg/mL (≈ 35.1 µM)	4 µg/mL (≈ 8.78 µM)	2 µg/mL (≈ 4.39 µM)	0.25 µg/mL (≈ 0.549 µM)	2 µg/mL (≈ 4.39 µM)	4 µg/mL (≈ 8.78 µM)	1 µg/mL (≈ 2.2 µM)	> 128 µg/mL	> 128 µg/mL	> 64 µg/mL	2200 nM	> 128 µg/mL	1 µg/mL (≈ 2.2 µM)	0.03 µg/mL (≈ 0.0659 µM)	220 nM	32 µg/mL (≈ 70.3 µM)	0.1 µg/mL (≈ 0.22 µM)
CO/N=C(\C(=O)N[C@@H]1C(=O)N2C(C(=O)O)=C(CSc3nc(=O)c(O)nn3C)CS[C@H]12)c1csc(N)n1 [CEFTRIAXONE]	0.25 µg/mL (≈ 0.451 µM)	2 µg/mL (≈ 3.61 µM)	16 µg/mL (≈ 28.9 µM)	8 µg/mL (≈ 14.4 µM)	2 µg/mL (≈ 3.61 µM)	0.25 µg/mL (≈ 0.451 µM)	2 µg/mL (≈ 3.61 µM)	4 µg/mL (≈ 7.21 µM)	1 µg/mL (≈ 1.8 µM)	> 128 µg/mL	> 128 µg/mL	> 64 µg/mL	1800 nM	> 128 µg/mL	1 µg/mL (≈ 1.8 µM)	0.03 µg/mL (≈ 0.0541 µM)	180 nM	32 µg/mL (≈ 57.7 µM)	0.25 µg/mL (≈ 0.451 µM)
CC1(C)S[C@@H]2[C@H](NC(=O)Cc3ccccc3)C(=O)N2[C@H]1C(=O)O [PENICILLIN G]	4 µg/mL (≈ 12 µM)	0.5 µg/mL (≈ 1.5 µM)	0.5 µg/mL (≈ 1.5 µM)	32 µg/mL (≈ 95.7 µM)	2 µg/mL (≈ 5.98 µM)	8 µg/mL (≈ 23.9 µM)	1 µg/mL (≈ 2.99 µM)	2 µg/mL (≈ 5.98 µM)	0.5 µg/mL (≈ 1.5 µM)	4 µg/mL (≈ 12 µM)	> 128 µg/mL	8 µg/mL (≈ 23.9 µM)	191000 nM	> 128 µg/mL	0.25 µg/mL (≈ 0.748 µM)	0.03 µg/mL (≈ 0.0897 µM)	–	16 µg/mL (≈ 47.8 µM)	–
